{
  "source": "paper PMC5576721",
  "about": "(Biochemistry, 2015)",
  "molecules": {"B1": {"name": "core^S (N34^546–579-(L6)-C28^628–655), homotrimeric six-helix bundle of gp41 (domain or fragment)", "chain": "SGIVQQQNNLLRAIEAQQHLLQLTVWGIKQLQARSGGRGGWMEWDREINNYTSLIHSLIEESQNQQEK"}},
  "key": {"core^SP [1]": {"tested_on": "core^SP", "experiment": "SEC titration of C34-AL647 into core^SP", "type": "binding, HIV-1"}, "core^SP [2]": {"tested_on": "core^SP", "experiment": "Circular dichroism of core^SP with and without C34", "design": "species or system HIV-1", "conditions": "core^SP 2.5 μM trimer, 5-fold excess C34, buffer A pH 7.6, 20 °C", "outline": "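CoreSP (N-HR and C-HR peptides counted as one unit) is used at 2.5 μM trimer, alone or with a 5-fold molar excess of C34, in 10 mM Tris-HCl pH 7.6 with 150 mM NaCl. Spectra are recorded at 20 °C in a 0.1 cm path-length flat cell. α-Helical content is estimated by CDNN.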"}, "HIV-1 fusion": {"tested_on": "HIV-1 fusion", "conditions": "ref [17] Markosyan et al.; cited from earlier work"}, "core^S [3]": {"tested_on": "core^S", "experiment": "SEC titration of C34-AL647 into core^S", "type": "binding, HIV-1", "conditions": "fits of 280 and 609+650 nm peak areas"}, "core^S [4]": {"tested_on": "core^S", "experiment": "ITC with core^S", "type": "binding, HIV-1", "conditions": "C34 0.05–0.1 mM into 5–10 μM core^S, 10 mM Tris-HCl pH 7.6, 150 mM NaCl, 25 °C, iTC200"}, "core^SP [5]": {"tested_on": "core^SP", "experiment": "SEC-MALS and SEC displacement of C38 / C38-AL647 from core^SP", "type": "binding, HIV-1", "conditions": "5-fold molar excess C34, SEC–MALS, confirmed with core^SP-AL647"}, "5-helix [6]": {"tested_on": "5-helix", "conditions": "5-fold molar excess C34, 200 μg 5-helix, 10 mM Tris-HCl pH 7.6, 150 mM NaCl"}, "5-helix [7]": {"tested_on": "5-helix"}, "core^S [8]": {"tested_on": "core^S", "experiment": "Native-PAGE band shift with core^S", "type": "binding, HIV-1", "conditions": "10 μM core^S, 30 min, room temperature, 20% homogeneous gel"}, "N-Cys core^S": {"tested_on": "N-Cys core^S", "experiment": "DEER EPR of N-Cys core^S with and without C34", "design": "species or system HIV-1", "conditions": "50 μM subunits, 1.2-fold molar excess C34, Q-band, 50 K"}, "core^S [9]": {"tested_on": "core^S", "experiment": "Circular dichroism of core^S with and without C34", "design": "species or system HIV-1"}, "core^S [10]": {"tested_on": "core^S", "experiment": "SEC-MALS binding stoichiometry with core^S", "design": "species or system HIV-1"}, "6-helix": {"tested_on": "6-helix", "experiment": "SEC-MALS binding stoichiometry with 6-helix", "design": "species or system HIV-1", "conditions": "5-fold molar excess C34, 200 μg 6-helix, 10 mM Tris-HCl pH 7.6, 150 mM NaCl"}, "[11]": {"target": "single-chain six-helix bundle (6-helix) (HIV-1) (UniProt P04578)", "experiment": "SEC-MALS"}, "[12]": {"target": "single-chain five-helix bundle (5-helix) (HIV-1) (UniProt P04578)", "experiment": "SEC-MALS"}, "[13]": {"target": "the molecule itself", "experiment": "composition gradient–MALS"}},
  "note": "Entries after “also recorded” stand apart in the source; their conditions may differ.",
  "data": [
    {"molecule": "Ac-C-HR^628–661-NH2 [C34]", "values": [
      {"measurement": "equilibrium constant for the exchange reaction of C34 with C38", "setting": "core^SP [1]; core^SP, value in discussion", "value": 0.9},
      {"measurement": "cooperativity of exchange with core^SP", "setting": "core^SP [1]; fits of 609+650 nm peak areas", "value": "no evidence of any cooperativity"},
      {"measurement": "change in helicity of core^SP on C34 binding", "setting": "core^SP [2]", "value": "no change in helicity"},
      {"measurement": "time window of fusion inhibitory activity", "setting": "HIV-1 fusion", "value": "can extend from the point at which the prehairpin intermediate of gp41 becomes accessible through the formation of late prebundle intermediates and labile pore formation, but not after irreversible formation of the six-helix bundle"},
      {"measurement": "cooperativity of binding to core^S", "setting": "core^S [3]", "value": "no evidence of any cooperativity"},
      {"measurement": "heat signature in ITC with core^S", "setting": "core^S [4]", "value": "did not yield a heat signature"},
      {"measurement": "displacement of C38 from core^SP", "setting": "core^SP [5]", "value": "binding of C34 to core^SP is accompanied by displacement of C38"},
      {"measurement": "binding to 5-helix (stoichiometry)", "setting": "5-helix [6]", "value": "binds with a 1:1 stoichiometry"},
      {"measurement": "binding to 5-helix by native-PAGE", "setting": "5-helix [7]; native-PAGE, room temperature", "value": "binding of C34 is clearly evident"},
      {"measurement": "stoichiometry of binding to 5-helix by native-PAGE", "setting": "5-helix [7]; positive control", "value": "1:1 stoichiometry of binding"},
      {"measurement": "binding to core^S by native-PAGE", "setting": "core^S [8]", "value": "even at 3:1 and 3:2 core^S:C34 ratios (Figure 4C) a significant amount of complex comprising two C34 molecules bound to one core^S trimer is formed; also recorded: binding of C34 is clearly evident"},
      {"measurement": "effect of C34 on DEER dipolar evolution data / P(r) of N-Cys core^S", "setting": "N-Cys core^S", "value": "negligible effect"},
      {"measurement": "increase in helicity of core^S on C34 binding", "setting": "core^S [9]; core^S 7 μM trimer, 5-fold molar excess C34, buffer A pH 7.6, 20 °C", "value": "~ 18%"},
      {"measurement": "additional residues in helical conformation of core^S trimer", "setting": "core^S [9]; two C34 bound, two C28 C-HR displaced, 5-fold molar excess C34", "value": 30, "unit": "residues"},
      {"measurement": "binding stoichiometry with core^S", "setting": "core^S [10]; 5-fold molar excess C34, 10 mM Tris-HCl pH 7.6, 150 mM NaCl", "value": "one core^S trimer to two C34 peptides with no dissociation of the core^S trimer; also recorded: binding of two C34 molecules to one core^S trimer"},
      {"measurement": "evidence for a 1:3 core^S–(C34)3 complex", "setting": "core^S [10]; SEC–MALS and band-shift assays", "value": "no evidence of the existence of a 1:3 core^S–(C34)3 complex"},
      {"measurement": "binding to 6-helix (stoichiometry)", "setting": "6-helix", "value": "weak binding of C34 as a 1:1 complex"}
    ]},
    {"molecule": "C34 peptide (chemically synthesized, Ac-C-HR^628–661-NH2) (from UniProt P04578 628-661)", "values": [
      {"measurement": "stoichiometry N (C34 per 6-helix)", "setting": "[11]", "value": 1},
      {"measurement": "stoichiometry N (C34 per 5-helix)", "setting": "[12]", "value": 1}
    ]},
    {"molecule": "B1", "values": [
      {"measurement": "Kd", "setting": "[13]", "value": "< 250", "unit": "nM"}
    ]}
  ]
}
